Each block holds one compound with its values, some of them ahead of it.
Tests used:
[1] = target: T1, Sodium- and chloride-dependent glycine transporter 1 (Homo sapiens, UniProt P48067); experiment: Inhibition of [3H]glycine uptake at human glycine transporter 1 expressed in human JAR cells after 3 hrs by scintillation counting; type: cell-based
T1 sequence (P48067 whole entry): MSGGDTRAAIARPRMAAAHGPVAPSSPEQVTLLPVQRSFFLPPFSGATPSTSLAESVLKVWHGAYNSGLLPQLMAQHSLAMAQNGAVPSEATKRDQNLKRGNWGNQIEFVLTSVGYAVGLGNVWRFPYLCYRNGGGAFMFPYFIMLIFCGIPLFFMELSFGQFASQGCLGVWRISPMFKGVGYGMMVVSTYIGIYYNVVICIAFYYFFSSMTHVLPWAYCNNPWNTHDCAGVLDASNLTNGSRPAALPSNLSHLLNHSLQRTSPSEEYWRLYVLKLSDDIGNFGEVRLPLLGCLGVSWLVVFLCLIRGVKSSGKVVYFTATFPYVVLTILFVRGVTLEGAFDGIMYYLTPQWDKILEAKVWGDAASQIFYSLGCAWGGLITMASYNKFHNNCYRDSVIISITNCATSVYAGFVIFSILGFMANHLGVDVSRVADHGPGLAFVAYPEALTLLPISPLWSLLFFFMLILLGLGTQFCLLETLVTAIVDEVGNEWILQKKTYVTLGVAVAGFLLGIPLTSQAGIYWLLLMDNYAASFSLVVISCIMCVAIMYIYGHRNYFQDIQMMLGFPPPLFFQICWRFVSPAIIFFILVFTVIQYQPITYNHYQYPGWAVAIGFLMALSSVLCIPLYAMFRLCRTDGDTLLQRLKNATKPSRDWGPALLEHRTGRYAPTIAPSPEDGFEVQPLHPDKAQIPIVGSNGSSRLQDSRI

[2] = Bioavailability in Sprague-Dawley rat at 0.1 mg/kg, iv and 1 mg/kg, po; type: ADME, organism-based; conditions: in vivo
Outline: (§1)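 Six male Sprague-Dawley rats were used. Three received 0.1 mg/kg i.v. and three received 1 mg/kg p.o.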

[3] = Metabolic stability in rat liver microsomes assessed as parent compound turnover at 1 uM after 15 mins; type: ADME, Microsome; conditions: read-out: Stability
Outline: (§2)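 Test compounds at 1 μM incubated at 37 °C for 15 min with liver microsomes (rat, dog or human) at 0.5 mg/ml protein. Cosolvent was 0.99% MeCN + 0.01% DMSO. Read-out is % turnover of parent.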

[4] = Metabolic stability in human liver microsomes assessed as parent compound turnover at 1 uM after 15 mins; type: ADME, Microsome; conditions: read-out: Stability; outline: as §2
[5] = Volume of distribution at steady state in Sprague-Dawley rat at 0.1 mg/kg, iv and 1 mg/kg, po; type: ADME, organism-based; conditions: in vivo, read-out: Vdss; outline: as §1
[6] = Plasma clearance in Sprague-Dawley rat at 0.1 mg/kg, iv and 1 mg/kg, po; type: ADME, organism-based; outline: as §1
Rattus norvegicus = experiment: In vivo occupancy of glycine transporter 1 in rat; type: functional
[7] = Half life in Sprague-Dawley rat at 0.1 mg/kg, iv and 1 mg/kg, po; type: ADME, organism-based; conditions: in vivo; outline: as §1
[8] = Metabolic stability in dog liver microsomes assessed as parent compound turnover at 1 uM after 15 mins; type: ADME, Canis lupus familiaris, Microsome; conditions: read-out: Stability; outline: as §2
[9] = target: T2, Sodium- and chloride-dependent glycine transporter 1 (Homo sapiens) (UniProt P48067); experiment: Inhibition of [3H]glycine uptake at human glycine transporter 1 expressed in human JAR cells at 3 uM after 3 hrs by scintillation counting; type: cell-based
T2 sequence (whole entry): T1 sequence (P48067 whole entry)

[10] = target: T3, Sodium- and chloride-dependent glycine transporter 2 (Homo sapiens, UniProt Q9Y345); experiment: Inhibition of human glycine transporter 2
T3 sequence (Q9Y345 whole entry): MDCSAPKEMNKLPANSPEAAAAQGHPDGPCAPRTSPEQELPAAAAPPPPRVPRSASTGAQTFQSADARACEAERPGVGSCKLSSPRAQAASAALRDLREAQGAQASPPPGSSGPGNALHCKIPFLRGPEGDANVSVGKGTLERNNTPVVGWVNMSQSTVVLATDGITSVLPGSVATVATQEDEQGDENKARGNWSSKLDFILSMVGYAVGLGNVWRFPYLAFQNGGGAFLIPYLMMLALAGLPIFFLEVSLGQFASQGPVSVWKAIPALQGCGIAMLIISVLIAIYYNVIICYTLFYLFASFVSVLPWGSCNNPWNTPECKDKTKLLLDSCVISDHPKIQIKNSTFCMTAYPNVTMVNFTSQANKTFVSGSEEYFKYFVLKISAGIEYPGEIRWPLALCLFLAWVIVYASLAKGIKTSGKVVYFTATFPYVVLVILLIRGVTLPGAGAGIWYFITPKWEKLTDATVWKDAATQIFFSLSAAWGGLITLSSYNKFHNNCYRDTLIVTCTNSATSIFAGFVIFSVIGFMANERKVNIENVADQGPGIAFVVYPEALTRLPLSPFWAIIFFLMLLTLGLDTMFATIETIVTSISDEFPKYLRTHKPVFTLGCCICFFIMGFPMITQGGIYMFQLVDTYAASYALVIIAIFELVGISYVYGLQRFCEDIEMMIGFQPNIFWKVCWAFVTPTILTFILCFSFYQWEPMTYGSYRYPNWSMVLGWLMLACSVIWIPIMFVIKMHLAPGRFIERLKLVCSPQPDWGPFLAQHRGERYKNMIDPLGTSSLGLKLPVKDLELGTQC

Mus musculus = experiment: Ex vivo occupancy of glycine transporter 1 in po dosed mouse; type: functional
[11] = Volume of distribution in Sprague-Dawley rat at 0.1 mg/kg, iv and 1 mg/kg, po; type: ADME, organism-based; conditions: in vivo; outline: as §1
[12] = Clearance in Sprague-Dawley rat at 0.1 mg/kg, iv and 1 mg/kg, po; type: ADME, organism-based; conditions: in vivo; outline: as §1

Structure (SMILES): Cn1ncnc1S(=O)(=O)N1CCC(CNC(=O)c2ccc(Cl)cc2Cl)(CC2CC2)CC1
IC50 [1]: 314 nM

Structure (SMILES): Cn1ncc(S(=O)(=O)N2CC(CNC(=O)c3ccc(Cl)cc3Cl)(CC3CC3)C2)n1
IC50 [1]: 132 nM

Structure (SMILES): Cn1cc(S(=O)(=O)[C@H]2CC[C@](CNC(=O)c3ccc(Cl)cc3Cl)(CC3CC3)CC2)nn1
bioavailability [2]: 105%
metabolised at 0.25 h, 1 µM [3]: 10%
IC50 [1]: 5.44 nM
metabolised at 0.25 h, 1 µM [4]: 28%
Vd [5]: 2.6 L/kg
clearance [6]: 34 mL/min/kg
Occ50 (Rattus norvegicus): 3.4 mg/kg
half-life [7]: 66 min

Structure (SMILES): Cn1cc(S(=O)(=O)N2CC(CNC(=O)c3ccc(Cl)cc3Cl)(CC3CC3)C2)nn1
metabolised at 0.25 h, 1 µM [3]: 88%
IC50 [1]: 0.1 nM
metabolised at 0.25 h, 1 µM [4]: 32%
metabolised at 0.25 h, 1 µM [8]: 24%

Structure (SMILES): O=C(NCC1(CC2CC2)CCN(S(=O)(=O)c2cn(CC(F)(F)F)nn2)CC1)c1ccc(Cl)cc1Cl
IC50 [1]: 502 nM

Structure (SMILES): CCn1cc(S(=O)(=O)N2CCC(CNC(=O)c3ccc(Cl)cc3Cl)(CC3CC3)CC2)nn1
IC50 [1]: 28.2 nM

Structure (SMILES): O=C(NCC1(c2ncccc2F)CCN(S(=O)(=O)CC2CC2)CC1)c1ccc(Cl)cc1Cl
metabolised at 0.25 h, 1 µM [3]: 78%
IC50 [1]: 2 nM
metabolised at 0.25 h, 1 µM [4]: 21%
metabolised at 0.25 h, 1 µM [8]: 20%

Structure (SMILES): Cn1nncc1S(=O)(=O)N1CC(CNC(=O)c2ccc(Cl)cc2Cl)(CC2CC2)C1
IC50 [1]: 185 nM

Structure (SMILES): O=C(NCC1(CC2CC2)CN(S(=O)(=O)c2c[nH]nn2)C1)c1ccc(Cl)cc1Cl
IC50 [1]: 871 nM

Structure (SMILES): Cn1cc(S(=O)(=O)N2CCC(CNC(=O)c3ccc(Cl)cc3Cl)(CC3CC3)CC2)cn1
metabolised at 0.25 h, 1 µM [3]: 5%
IC50 [1]: 10.3 nM
metabolised at 0.25 h, 1 µM [4]: 10%
IC50 [10]: > 10 µM
metabolised at 0.25 h, 1 µM [8]: 38%

Structure (SMILES): Cn1cc(S(=O)(=O)[C@H]2CC[C@@](CNC(=O)c3ccc(Cl)cc3Cl)(CC3CC3)CC2)nn1
bioavailability [2]: 59%
metabolised at 0.25 h, 1 µM [3]: 23%
IC50 [1]: 1.89 nM
metabolised at 0.25 h, 1 µM [4]: 28%
Vd [5]: 2.3 L/kg
clearance [6]: 16 mL/min/kg
Occ50 (Rattus norvegicus): 2.2 mg/kg
half-life [7]: 108 min

Structure (SMILES): Cn1cnc(S(=O)(=O)N2CCC(CNC(=O)c3ccc(Cl)cc3Cl)(CC3CC3)CC2)n1
inhibition [9]: 13%

Structure (SMILES): Cn1cnnc1S(=O)(=O)N1CCC(CNC(=O)c2ccc(Cl)cc2Cl)(CC2CC2)CC1
IC50 [1]: 124 nM

Structure (SMILES): CCn1cc(S(=O)(=O)N2CC(CNC(=O)c3ccc(Cl)cc3Cl)(CC3CC3)C2)nn1
metabolised at 0.25 h, 1 µM [3]: 65%
IC50 [1]: 2.58 nM
metabolised at 0.25 h, 1 µM [4]: 45%
metabolised at 0.25 h, 1 µM [8]: 44%

Structure (SMILES): O=C(NCC1(c2ncccc2F)CCN(S(=O)(=O)Cc2ccccc2)CC1)c1ccc(Cl)cc1Cl
inhibition [9]: 33%

Structure (SMILES): Cn1cc(S(=O)(=O)N2CCC(CNC(=O)c3ccc(Cl)cc3Cl)(CC3CC3)CC2)nn1
bioavailability [2]: 27%
metabolised at 0.25 h, 1 µM [3]: 88%
IC50 [1]: 0.32 nM
metabolised at 0.25 h, 1 µM [4]: 43%
Occ50 (Mus musculus): <1 mg/kg
Vd [11]: 2.2 L/kg
IC50 [10]: > 10 µM
clearance [12]: 39 mL/min/kg
metabolised at 0.25 h, 1 µM [8]: 34%
half-life [7]: 66 min

Structure (SMILES): O=C(NCC1(c2ncccc2F)CCN(S(=O)(=O)c2cccnc2)CC1)c1ccc(Cl)cc1Cl
metabolised at 0.25 h, 1 µM [3]: 99%
IC50 [1]: 11.6 nM
metabolised at 0.25 h, 1 µM [4]: 99%
metabolised at 0.25 h, 1 µM [8]: 96%

Structure (SMILES): O=C(NCC1(c2ncccc2F)CCN(S(=O)(=O)c2ccc(Cl)s2)CC1)c1ccc(Cl)cc1Cl
inhibition [9]: 20%

More lines, main results first:

inhibition [9]: 31%
Structure (SMILES): Cc1nc(S(=O)(=O)N2CCC(CNC(=O)c3ccc(Cl)cc3Cl)(c3ncccc3F)CC2)cn1C

metabolised at 0.25 h, 1 µM [3]: 55%
IC50 [1]: 5.43 nM
metabolised at 0.25 h, 1 µM [4]: 42%
IC50 [10]: > 10 µM
metabolised at 0.25 h, 1 µM [8]: 24%
Structure (SMILES): Cn1cc(S(=O)(=O)N2CCC(CNC(=O)c3ccc(Cl)cc3Cl)(c3ncccc3F)CC2)cn1

bioavailability [2]: 3%
metabolised at 0.25 h, 1 µM [3]: 6%
IC50 [1]: 0.65 nM
metabolised at 0.25 h, 1 µM [4]: 20%
IC50 [10]: > 10 µM
metabolised at 0.25 h, 1 µM [8]: 17%
half-life [7]: 18 min
Structure (SMILES): Cn1cc(S(=O)(=O)N2CCC(CNC(=O)c3ccc(Cl)cc3Cl)(c3ncccc3F)CC2)nn1
Occ50 (Mus musculus): 7.5 mg/kg

inhibition [9]: 38%
Structure (SMILES): O=C(NCC1(c2ncccc2F)CCN(S(=O)(=O)c2ccccc2)CC1)c1ccc(Cl)cc1Cl

metabolised at 0.25 h, 1 µM [3]: 73%
IC50 [1]: 4.33 nM
metabolised at 0.25 h, 1 µM [4]: 23%
metabolised at 0.25 h, 1 µM [8]: 25%
Structure (SMILES): CCCS(=O)(=O)N1CCC(CNC(=O)c2ccc(Cl)cc2Cl)(c2ncccc2F)CC1

metabolised at 0.25 h, 1 µM [3]: 15%
IC50 [1]: 0.31 nM
metabolised at 0.25 h, 1 µM [4]: 22%
metabolised at 0.25 h, 1 µM [8]: 5%
Structure (SMILES): Cn1cc(S(=O)(=O)N2CC(CNC(=O)c3ccc(Cl)cc3Cl)(c3ncccc3F)C2)nn1

metabolised at 0.25 h, 1 µM [3]: 98%
IC50 [1]: 125 nM
metabolised at 0.25 h, 1 µM [8]: 72%
Structure (SMILES): O=C(NCC1(c2ncccc2F)CCN(S(=O)(=O)c2cccs2)CC1)c1ccc(Cl)cc1Cl

bioavailability [2]: 48%
metabolised at 0.25 h, 1 µM [3]: 17%
IC50 [1]: 3.62 nM
metabolised at 0.25 h, 1 µM [4]: 21%
IC50 [10]: > 10 µM
clearance [6]: 46 mL/min/kg
metabolised at 0.25 h, 1 µM [8]: 70%
half-life [7]: 144 min
Structure (SMILES): Cn1cc(S(=O)(=O)N2CC(CNC(=O)c3ccc(Cl)cc3Cl)(CC3CC3)C2)cn1
Occ50 (Mus musculus): 3.8 mg/kg

metabolised at 0.25 h, 1 µM [3]: 56%
IC50 [1]: 2.95 nM
metabolised at 0.25 h, 1 µM [4]: 25%
metabolised at 0.25 h, 1 µM [8]: < 5%
Structure (SMILES): Cn1cc(S(=O)(=O)N2CC(CNC(=O)c3ccc(Cl)cc3Cl)(c3ncccc3F)C2)cn1

metabolised at 0.25 h, 1 µM [3]: 30%
IC50 [1]: 1.74 nM
IC50 [10]: > 10 µM
metabolised at 0.25 h, 1 µM [8]: 21%
Structure (SMILES): Cn1cnc(S(=O)(=O)N2CCC(CNC(=O)c3ccc(Cl)cc3Cl)(c3ncccc3F)CC2)c1
